Results from different studies.
Lines come from different studies, so protocols differ.
PDGFRA: Platelet-derived growth factor receptor alpha (PDGFRA, Homo sapiens, UniProt P16234)
PDGFRA V561D: Platelet-derived growth factor receptor alpha (PDGFRA, Homo sapiens, UniProt P16234, V561D)
PDGFRA D842V: Platelet-derived growth factor receptor alpha (PDGFRA, Homo sapiens, UniProt P16234, D842V)

N#CCCc1ccc2c(c1)-c1[nH]c3ccc([N+](=O)[O-])cc3c1CC(=O)N2 — remaining signal (PDGFRA; cell-free assay; 0.5 µM): 87.4%
Cc1sc(C(=O)NC2COC2)cc1-n1cc(NC(=O)Nc2c(F)cccc2Cl)cn1 — remaining activity (PDGFRA; enzyme activity, inhibitor; 10 µM): 114%
CNC(=O)Nc1ccc2c(c1)[C@@]1(CC2)OC(=O)N(CC(=O)N(Cc2ccc(F)cc2)[C@@H](C)C(F)(F)F)C1=O — remaining binding (PDGFRA; cell-free assay, competition with immobilised ligand; 1 µM): 83%
Cc1ccc(C(=O)NCc2ccsc2)cc1C#Cc1cn(C(C)C)c2ncnc(N)c12 — activity vs control (PDGFRA V561D; enzyme activity, inhibitor; 1 µM): 1%
COc1cc(-c2cc(-c3ccc(N4CCNCC4)cc3)cnc2N)cc(OC)c1OC — inhibition (Platelet-derived growth factor receptor alpha (PDGFRA, Homo sapiens, UniProt P16234, T674I); enzyme activity, inhibitor; 1 µM): 4%
CC/C(=N\NC(=O)NCc1cccc(O)c1)c1ccc(O)c(C)c1O — inhibition (PDGFRA V561D; enzyme activity, inhibitor; 0.1 µM): 0.9%
CCN(CC)c1ccc(C2=NNC(=O)CC2C)cc1[N+](=O)[O-] (centres unmarked) — remaining activity (PDGFRA; enzyme activity, inhibitor; 10 µM): 91%
Cc1cc(NC(=O)c2cccc3cc(-c4cccc5[nH]nc(N)c45)ccc23)ccc1F — activity vs control (PDGFRA; enzyme activity, inhibitor; 0.1 µM): 92%
Cc1cnc(NC2CCOCC2)nc1-n1cnc(C(=O)NC(CN)c2cc(F)cc(Cl)c2)c1 (centres unmarked) — remaining activity (PDGFRA; enzyme activity, inhibitor, radiometric; 1 µM): 94%
O=C(N1CCS(=O)(=O)CC1)N1C[C@H](c2ccc(OC(F)(F)F)cc2)C[C@H](c2nc(C3CC3)no2)C1 — remaining binding (PDGFRA; cell-free assay, competition with immobilised ligand; 1 µM): 100%
CC(C)(C)c1nc(-c2cccc(NS(=O)(=O)c3c(F)cccc3F)c2F)c(-c2ccnc(N)n2)s1 — remaining activity (PDGFRA; enzyme activity, inhibitor, radiometric; 1 µM): 103%
COc1cc2ncnc(Nc3ccc(Oc4ccccc4)c(C)c3C)c2cc1OC — inhibition (PDGFRA D842V; enzyme activity, inhibitor; 1 µM): 3%
CCc1ccccc1C(=O)Nc1n[nH]c2c(C)c(F)c(C3C(C#N)=C(C)N(C)C(C)=C3C#N)cc12 — remaining binding (PDGFRA; cell-free assay, competition with immobilised ligand; 1 µM): 100%
CCCOc1ccc(OC)c(F)c1C(=O)c1ccc(C(=O)N[C@@H]2CNC[C@H]2NC(=O)c2ccc3[nH]ncc3c2)cc1 — remaining activity (PDGFRA D842V; enzyme activity, inhibitor; 10 µM): 12%
C[C@H](c1ccc(F)cc1)N(Cc1cccc(C(=O)O)c1)C(=O)c1cnc2ccccc2c1 — remaining binding (PDGFRA; cell-free assay, competition with immobilised ligand; 1 µM): 100%
FC(F)(F)Oc1cccc(-c2cnc3ccc(-c4ccncc4)nn23)c1 — activity vs control (PDGFRA; enzyme activity, inhibitor, radiometric; 5 µM): 49%
Cc1ccc(NC(=O)c2ccc(C)c(C(F)(F)F)c2)cc1C#Cc1nn(C2CCC(O)CC2)c2ncnc(N)c12 (centres unmarked) — remaining activity (PDGFRA V561D; enzyme activity, inhibitor; 10 µM): 0%
CNC(=O)c1cc(Oc2ccc(NC(=O)Nc3ccc(Cl)c(C(F)(F)F)c3)cc2)ccn1 — inhibition (PDGFRA D842V; enzyme activity, inhibitor; 10 µM): 99%
Nc1ncnc2occ(-c3ccc(NC(=O)Nc4cc(C(F)(F)F)ccc4F)cc3)c12 — remaining activity (PDGFRA; enzyme activity, inhibitor; 20 µM): 0.05%
CCN(CC)CCNC(=O)c1c(C)[nH]c(/C=C2\C(=O)Nc3ccc(F)cc32)c1C — remaining signal (PDGFRA; cell-free assay; 0.5 µM): 10.9%
CN(C)c1ncnc(-c2ccc3nc(Nc4cc(CN5CCN(C(=O)CC(F)(F)F)CC5)ccn4)[nH]c3c2)c1Cl — remaining binding (PDGFRA; cell-free assay, competition with immobilised ligand; 1 µM): 61%
O=C1NC(=O)c2cc(Nc3ccc(F)cc3)c(Nc3ccc(F)cc3)cc21 — remaining signal (PDGFRA; cell-free assay, inhibitor; 0.5 µM): 101%
COc1cc2ncnc(Nc3ccc(Oc4ccccc4)cc3C)c2cc1OC — inhibition (PDGFRA; enzyme activity, inhibitor; 1 µM): 9%
C[C@@H]1CN(c2cc(-c3nn(C)c4ccc(OC5(C)CC5)cc34)ncn2)C[C@H](C)O1 — remaining binding (PDGFRA; cell-free assay, competition with immobilised ligand; 1 µM): 83%
Cc1ccc(C(=O)Nc2ccc(CN3CCN(C)CC3)c(C(F)(F)F)c2)cc1C#Cc1cnc2cccnn12 — remaining activity (PDGFRA; enzyme activity, inhibitor; 23.5 nM): 5.3%
CCC(=N\O)/C(C)=C/c1ccc(F)cc1 — remaining binding (PDGFRA; cell-free assay, competition with immobilised ligand; 1 µM): 78%
CNC(=O)c1cc2c(Oc3ccc(NC(=O)C4(C(=O)Nc5ccc(F)cc5)CC4)cc3)ccnc2cc1OC — inhibition (PDGFRA V561D; enzyme activity, inhibitor, radiometric; 1 µM): 101%
CN([C@@H]1CCc2c(CC(=O)O)c3cc(S(C)(=O)=O)ccc3n2C1)S(=O)(=O)c1ccc(F)cc1 — remaining binding (PDGFRA; cell-free assay, competition with immobilised ligand; 1 µM): 100%
CS(=O)(=O)CCNCc1ccc(-c2ccc3ncnc(Nc4ccc(OCc5cccc(F)c5)c(Cl)c4)c3c2)o1 — remaining signal (PDGFRA; cell-free assay; 0.5 µM): 108%
